Assays:
Assay type in all cases: ADME, organism-based
[1] = test system: Cerebellum; experiment: Biodistribution in NMRI mouse cerebellum assessed per gram of tissue at 3.7 MBq/mL, iv after 2 mins by gamma counting; conditions: in vivo
Procedure, shortened: (§1)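 Male NMRI mice (30-40 g) under isoflurane (1.5-2.5% in oxygen) got 0.1 mL of HPLC-purified tracer diluted with 0.9% NaCl to 3.7 MBq/mL (ethanol ≤10%) via tail vein. Mice were decapitated at 2 or 60 min p.i., and organs, blood and urine were weighed and γ-counted. Values are background-corrected %ID or %ID/g, with blood mass taken as 7% of body mass.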

[2] = test system: Liver; experiment: Drug level in NMRI mouse liver assessed as standard uptake value at 3.7 MBq/mL, iv after 2 mins by gamma counting; conditions: in vivo
Procedure, shortened: (§2)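 Male NMRI mice (30-40 g) were anaesthetised with isoflurane. Each received 0.1 mL of HPLC-purified tracer, diluted in 0.9% NaCl to 3.7 MBq/mL (ethanol ≤10%), via a tail vein. Mice were decapitated at 2 or 60 min. Organs were dissected, weighed and γ-counted with background correction. SUV = (organ cpm/organ weight)/(total recovered counts/body weight). Blood mass was taken as 7% of body mass.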

[3] = test system: Heart; experiment: Biodistribution in NMRI mouse heart at 3.7 MBq/mL, iv after 60 mins by gamma counting; conditions: in vivo, 1 h; procedure, shortened: as §1
[4] = test system: Lung; experiment: Biodistribution in NMRI mouse lung at 3.7 MBq/mL, iv after 60 mins by gamma counting; conditions: in vivo, 1 h; procedure, shortened: as §1
[5] = Drug level in NMRI mouse spleen/pancreas assessed as standard uptake value at 3.7 MBq/mL, iv after 60 mins by gamma counting; conditions: in vivo, 1 h; procedure, shortened: as §2
[6] = Biodistribution in NMRI mouse cerebrum assessed per gram of tissue at 3.7 MBq/mL, iv after 60 mins by gamma counting; conditions: in vivo, 1 h; procedure, shortened: as §1
[7] = test system: Lung; experiment: Biodistribution in NMRI mouse lung at 3.7 MBq/mL, iv after 2 mins by gamma counting; conditions: in vivo; procedure, shortened: as §1
[8] = test system: Blood; experiment: Biodistribution in NMRI mouse blood at 3.7 MBq/mL, iv after 60 mins by gamma counting; conditions: in vivo, 1 h; procedure, shortened: as §1
[9] = test system: Stomach; experiment: Biodistribution in NMRI mouse stomach at 3.7 MBq/mL, iv after 60 mins by gamma counting; conditions: in vivo, 1 h; procedure, shortened: as §1
[10] = Biodistribution in NMRI mouse urine at 3.7 MBq/mL, iv after 60 mins by gamma counting; conditions: in vivo, 1 h; procedure, shortened: as §1
[11] = Biodistribution in NMRI mouse spleen/pancreas at 3.7 MBq/mL, iv after 60 mins by gamma counting; conditions: in vivo, 1 h; procedure, shortened: as §1
[12] = test system: Lung; experiment: Biodistribution in NMRI mouse lung assessed per gram of tissue at 3.7 MBq/mL, iv after 60 mins by gamma counting; conditions: in vivo, 1 h; procedure, shortened: as §1
[13] = test system: Kidney; experiment: Drug level in NMRI mouse kidney assessed as standard uptake value at 3.7 MBq/mL, iv after 60 mins by gamma counting; conditions: in vivo, 1 h; procedure, shortened: as §2
[14] = test system: Blood; experiment: Biodistribution in NMRI mouse blood at 3.7 MBq/mL, iv after 2 mins by gamma counting; conditions: in vivo; procedure, shortened: as §1
[15] = test system: Blood; experiment: Drug level in NMRI mouse blood assessed as standard uptake value at 3.7 MBq/mL, iv after 2 mins by gamma counting; conditions: in vivo; procedure, shortened: as §2
[16] = test system: Cerebellum; experiment: Drug level in NMRI mouse cerebellum assessed as standard uptake value at 3.7 MBq/mL, iv after 2 mins by gamma counting; conditions: in vivo; procedure, shortened: as §2
[17] = test system: Cerebellum; experiment: Biodistribution in NMRI mouse cerebellum at 3.7 MBq/mL, iv after 60 mins by gamma counting; conditions: in vivo, 1 h; procedure, shortened: as §1
[18] = Biodistribution in NMRI mouse spleen/pancreas assessed per gram of tissue at 3.7 MBq/mL, iv after 2 mins by gamma counting; conditions: in vivo; procedure, shortened: as §1
[19] = Drug level in NMRI mouse cerebrum assessed as standard uptake value at 3.7 MBq/mL, iv after 2 mins by gamma counting; conditions: in vivo; procedure, shortened: as §2
[20] = test system: Heart; experiment: Biodistribution in NMRI mouse heart assessed per gram of tissue at 3.7 MBq/mL, iv after 60 mins by gamma counting; conditions: in vivo, 1 h; procedure, shortened: as §1
[21] = test system: Stomach; experiment: Biodistribution in NMRI mouse stomach at 3.7 MBq/mL, iv after 2 mins by gamma counting; conditions: in vivo; procedure, shortened: as §1
[22] = test system: Liver; experiment: Drug level in NMRI mouse liver assessed as standard uptake value at 3.7 MBq/mL, iv after 60 mins by gamma counting; conditions: in vivo, 1 h; procedure, shortened: as §2
[23] = test system: Liver; experiment: Biodistribution in NMRI mouse liver at 3.7 MBq/mL, iv after 2 mins by gamma counting; conditions: in vivo; procedure, shortened: as §1
[24] = test system: Lung; experiment: Drug level in NMRI mouse lung assessed as standard uptake value at 3.7 MBq/mL, iv after 60 mins by gamma counting; conditions: in vivo, 1 h; procedure, shortened: as §2
[25] = Biodistribution in NMRI mouse cerebrum at 3.7 MBq/mL, iv after 2 mins by gamma counting; conditions: in vivo; procedure, shortened: as §1
[26] = Biodistribution in NMRI mouse spleen/pancreas at 3.7 MBq/mL, iv after 2 mins by gamma counting; conditions: in vivo; procedure, shortened: as §1
[27] = test system: Blood; experiment: Biodistribution in NMRI mouse blood assessed per gram of tissue at 3.7 MBq/mL, iv after 60 mins by gamma counting; conditions: in vivo, 1 h; procedure, shortened: as §1
[28] = test system: Liver; experiment: Biodistribution in NMRI mouse liver assessed per gram of tissue at 3.7 MBq/mL, iv after 60 mins by gamma counting; conditions: in vivo, 1 h; procedure, shortened: as §1
[29] = test system: Kidney; experiment: Drug level in NMRI mouse kidney assessed as standard uptake value at 3.7 MBq/mL, iv after 2 mins by gamma counting; conditions: in vivo; procedure, shortened: as §2
[30] = Drug level in NMRI mouse spleen/pancreas assessed as standard uptake value at 3.7 MBq/mL, iv after 2 mins by gamma counting; conditions: in vivo; procedure, shortened: as §2
[31] = Biodistribution in NMRI mouse spleen/pancreas assessed per gram of tissue at 3.7 MBq/mL, iv after 60 mins by gamma counting; conditions: in vivo, 1 h; procedure, shortened: as §1
[32] = test system: Heart; experiment: Biodistribution in NMRI mouse heart assessed per gram of tissue at 3.7 MBq/mL, iv after 2 mins by gamma counting; conditions: in vivo; procedure, shortened: as §1
[33] = test system: Intestine; experiment: Biodistribution in NMRI mouse intestine at 3.7 MBq/mL, iv after 60 mins by gamma counting; conditions: in vivo, 1 h; procedure, shortened: as §1
[34] = Biodistribution in NMRI mouse urine at 3.7 MBq/mL, iv after 2 mins by gamma counting; conditions: in vivo; procedure, shortened: as §1
[35] = test system: Blood; experiment: Drug level in NMRI mouse blood assessed as standard uptake value at 3.7 MBq/mL, iv after 60 mins by gamma counting; conditions: in vivo, 1 h; procedure, shortened: as §2
[36] = test system: Blood; experiment: Biodistribution in NMRI mouse blood assessed per gram of tissue at 3.7 MBq/mL, iv after 2 mins by gamma counting; conditions: in vivo; procedure, shortened: as §1
[37] = test system: Liver; experiment: Biodistribution in NMRI mouse liver at 3.7 MBq/mL, iv after 60 mins by gamma counting; conditions: in vivo, 1 h; procedure, shortened: as §1
[38] = test system: Heart; experiment: Drug level in NMRI mouse heart assessed as standard uptake value at 3.7 MBq/mL, iv after 2 mins by gamma counting; conditions: in vivo; procedure, shortened: as §2
[39] = test system: Cerebellum; experiment: Drug level in NMRI mouse cerebellum assessed as standard uptake value at 3.7 MBq/mL, iv after 60 mins by gamma counting; conditions: in vivo, 1 h; procedure, shortened: as §2
[40] = test system: Kidney; experiment: Biodistribution in NMRI mouse kidney at 3.7 MBq/mL, iv after 2 mins by gamma counting; conditions: in vivo; procedure, shortened: as §1
[41] = Drug level in NMRI mouse cerebrum assessed as standard uptake value at 3.7 MBq/mL, iv after 60 mins by gamma counting; conditions: in vivo, 1 h; procedure, shortened: as §2
[42] = test system: Heart; experiment: Biodistribution in NMRI mouse heart at 3.7 MBq/mL, iv after 2 mins by gamma counting; conditions: in vivo; procedure, shortened: as §1
[43] = test system: Liver; experiment: Biodistribution in NMRI mouse liver assessed per gram of tissue at 3.7 MBq/mL, iv after 2 mins by gamma counting; conditions: in vivo

CNc1ccc2nc(-c3ccc([18F])cc3)sc2c1
Drug uptake [1]: 11.76% | SUV [2]: 7 | Drug uptake [3]: 0.2% | Drug uptake [4]: 0.3% | SUV [5]: 0.3 | Drug uptake [6]: 1.39% | Drug uptake [7]: 1.8% | Drug uptake [8]: 2.2% | Drug uptake [9]: 1.6% | Drug uptake [10]: 13% | Drug uptake [11]: 0.3% | Drug uptake [12]: 1.4% | SUV [13]: 1.6 | Drug uptake [14]: 1.5% | SUV [15]: 0.2 | SUV [16]: 3.97 | Drug uptake [17]: 0.12% | Drug uptake [18]: 5.9% | SUV [19]: 4.1 | Drug uptake [20]: 1% | Drug uptake [21]: 2.3% | SUV [22]: 2.8 | Drug uptake [23]: 42.4% | SUV [24]: 0.5 | Drug uptake [25]: 3.42% | Drug uptake [26]: 1.4% | Drug uptake [27]: 0.9% | Drug uptake [28]: 8.3% | SUV [29]: 4.3 | SUV [30]: 2 | Drug uptake [31]: 0.9% | Drug uptake [32]: 5.8% | Drug uptake [33]: 37.2% | Drug uptake [34]: 0.2% | SUV [35]: 0.3 | Drug uptake [36]: 0.7% | Drug uptake [37]: 17.5% | SUV [38]: 2 | SUV [39]: 0.44 | Drug uptake [40]: 8.2% | SUV [41]: 0.48 | Drug uptake [42]: 0.8%

CN(C)c1ccc2nc(-c3ccc([18F])cc3)sc2c1
Drug uptake [1]: 9.23% | SUV [2]: 6.8 | Drug uptake [3]: 0.2% | Drug uptake [4]: 0.6% | SUV [5]: 0.4 | Drug uptake [6]: 1.94% | Drug uptake [7]: 2.2% | Drug uptake [8]: 2.4% | Drug uptake [9]: 1.2% | Drug uptake [10]: 7.6% | Drug uptake [11]: 0.3% | Drug uptake [12]: 1.9% | SUV [13]: 2.4 | Drug uptake [14]: 2.8% | SUV [15]: 0.4 | SUV [16]: 3.35 | Drug uptake [17]: 0.22% | Drug uptake [18]: 5.5% | Drug uptake [43]: 18.9% | SUV [19]: 3.2 | Drug uptake [20]: 1.3% | Drug uptake [21]: 1.4% | SUV [22]: 3 | Drug uptake [23]: 41.9% | SUV [24]: 0.7 | Drug uptake [25]: 2.95% | Drug uptake [26]: 1.5% | Drug uptake [27]: 0.9% | Drug uptake [28]: 8% | SUV [29]: 4.3 | SUV [30]: 2 | Drug uptake [31]: 1% | Drug uptake [32]: 7.4% | Drug uptake [33]: 28% | Drug uptake [34]: 0.1% | SUV [35]: 0.3 | Drug uptake [36]: 1.1% | Drug uptake [37]: 18.9% | SUV [38]: 2.7 | SUV [39]: 0.83 | Drug uptake [40]: 8.5% | SUV [41]: 0.72 | Drug uptake [42]: 1.2%
